Data published in ChEMBL document CHEMBL2440035, “Azetidines and spiro azetidines as novel P2 units in hepatitis C virus NS3 protease inhibitors” (Bioorg Med Chem Lett, 2013).

Experiments:
[1] = biological target: Prothrombin (Homo sapiens, UniProt P00734); assay: Inhibition of human thrombin
[2] = biological target: Cathepsin S (Homo sapiens, UniProt P25774); assay: Inhibition of human cathepsin S
[3] = biological target: Plasminogen (Homo sapiens, UniProt P00747); assay: Inhibition of human plasmin
[4] = biological target: T1, Neutrophil elastase (Homo sapiens) (UniProt P08246); assay: (§1) Inhibition of human neutrophil elastase
T1 sequence (whole entry): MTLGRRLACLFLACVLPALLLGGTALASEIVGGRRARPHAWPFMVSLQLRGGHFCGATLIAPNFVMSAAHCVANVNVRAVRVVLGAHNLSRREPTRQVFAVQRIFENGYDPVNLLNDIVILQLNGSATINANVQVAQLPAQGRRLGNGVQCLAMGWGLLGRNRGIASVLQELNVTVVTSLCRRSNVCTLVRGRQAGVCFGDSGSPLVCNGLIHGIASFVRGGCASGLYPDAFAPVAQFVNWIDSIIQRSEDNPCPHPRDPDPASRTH

[5] = tested on: Hepatitis C virus; assay: Ratio of EC90 for Hepatitis C virus genotype 1b NS3/4A protease D168A mutant to EC90 Hepatitis C virus genotype 1b wild type NS3/4A protease; set-up: species or system Hepatitis C virus subtype 1b
Summary of the method: (§2)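 Genotype 1b NS3 protease enzyme panel: wild type plus resistance mutants A156T, R155K, D168V, V36M, A156S, V170A and D168A. […] Resistance is expressed as the fold increase of each mutant's value over the wild-type value.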

[6] = tested on: Hepatitis C virus; assay: Ratio of EC50 for Hepatitis C virus genotype 1b NS3/4A protease D168A mutant to EC50 Hepatitis C virus genotype 1b wild type NS3/4A protease; set-up: species or system Hepatitis C virus subtype 1b; summary of the method: as §2
[7] = tested on: Hepatitis C virus; assay: Ratio of EC90 for Hepatitis C virus genotype 1b NS3/4A protease V170A mutant to EC90 Hepatitis C virus genotype 1b wild type NS3/4A protease; set-up: species or system Hepatitis C virus subtype 1b; summary of the method: as §2
[8] = tested on: Hepatitis C virus; assay: Ratio of EC50 for Hepatitis C virus genotype 1b NS3/4A protease V170A mutant to EC50 Hepatitis C virus genotype 1b wild type NS3/4A protease; set-up: species or system Hepatitis C virus subtype 1b; summary of the method: as §2
[9] = tested on: Hepatitis C virus; assay: Inhibition of Hepatitis C virus genotype 1b NS3/4A protease V170A mutant; set-up: species or system Hepatitis C virus subtype 1b
Summary of the method: (§3)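 Panel of genotype 1b NS3 protease enzymes (wild type and mutants). IC50 and IC90 are averages ± standard error from 2 independent assays. Fold change versus wild type given in parentheses.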

[10] = tested on: Hepatitis C virus; assay: Ratio of EC90 for Hepatitis C virus genotype 1b NS3/4A protease A156S mutant to EC90 Hepatitis C virus genotype 1b wild type NS3/4A protease; set-up: species or system Hepatitis C virus subtype 1b; summary of the method: as §2
[11] = tested on: Hepatitis C virus; assay: Ratio of EC50 for Hepatitis C virus genotype 1b NS3/4A protease A156S mutant to EC50 Hepatitis C virus genotype 1b wild type NS3/4A protease; set-up: species or system Hepatitis C virus subtype 1b; summary of the method: as §2
[12] = tested on: Hepatitis C virus; assay: Inhibition of Hepatitis C virus genotype 1b NS3/4A protease A156S mutant; set-up: species or system Hepatitis C virus subtype 1b; summary of the method: as §3
[13] = tested on: Hepatitis C virus; assay: Ratio of EC90 for Hepatitis C virus genotype 1b NS3/4A protease V36M mutant to EC90 Hepatitis C virus genotype 1b wild type NS3/4A protease; set-up: species or system Hepatitis C virus subtype 1b; summary of the method: as §2
[14] = tested on: Hepatitis C virus; assay: Ratio of EC50 for Hepatitis C virus genotype 1b NS3/4A protease V36M mutant to EC50 Hepatitis C virus genotype 1b wild type NS3/4A protease; set-up: species or system Hepatitis C virus subtype 1b; summary of the method: as §2
[15] = tested on: Hepatitis C virus; assay: Inhibition of Hepatitis C virus genotype 1b NS3/4A protease V36M mutant; set-up: species or system Hepatitis C virus subtype 1b; summary of the method: as §3
[16] = tested on: Hepatitis C virus; assay: Ratio of EC90 for Hepatitis C virus genotype 1b NS3/4A protease D168V mutant to EC90 Hepatitis C virus genotype 1b wild type NS3/4A protease; set-up: species or system Hepatitis C virus subtype 1b; summary of the method: as §2
[17] = tested on: Hepatitis C virus; assay: Ratio of EC50 for Hepatitis C virus genotype 1b NS3/4A protease D168V mutant to EC50 Hepatitis C virus genotype 1b wild type NS3/4A protease; set-up: species or system Hepatitis C virus subtype 1b; summary of the method: as §2
[18] = tested on: Hepatitis C virus; assay: Inhibition of Hepatitis C virus genotype 1b NS3/4A protease D168V mutant; set-up: species or system Hepatitis C virus subtype 1b; summary of the method: as §3
[19] = tested on: Hepatitis C virus; assay: Ratio of EC90 for Hepatitis C virus genotype 1b NS3/4A protease R155K mutant to EC90 Hepatitis C virus genotype 1b wild type NS3/4A protease; set-up: species or system Hepatitis C virus subtype 1b; summary of the method: as §2
[20] = tested on: Hepatitis C virus; assay: Inhibition of Hepatitis C virus genotype 1b NS3/4A protease D168A mutant; set-up: species or system Hepatitis C virus subtype 1b; summary of the method: as §3
[21] = tested on: Hepatitis C virus; assay: Ratio of EC50 for Hepatitis C virus genotype 1b NS3/4A protease R155K mutant to EC50 Hepatitis C virus genotype 1b wild type NS3/4A protease; set-up: species or system Hepatitis C virus subtype 1b; summary of the method: as §2
[22] = tested on: Hepatitis C virus; assay: Inhibition of Hepatitis C virus genotype 1b NS3/4A protease R155K mutant; set-up: species or system Hepatitis C virus subtype 1b; summary of the method: as §3
[23] = tested on: Hepatitis C virus; assay: Ratio of EC90 for Hepatitis C virus genotype 1b NS3/4A protease A156T mutant to EC90 Hepatitis C virus genotype 1b wild type NS3/4A protease; set-up: species or system Hepatitis C virus subtype 1b; summary of the method: as §2
[24] = tested on: Hepatitis C virus; assay: Ratio of EC50 for Hepatitis C virus genotype 1b NS3/4A protease A156T mutant to EC50 Hepatitis C virus genotype 1b wild type NS3/4A protease; set-up: species or system Hepatitis C virus subtype 1b; summary of the method: as §2
[25] = tested on: Hepatitis C virus; assay: Inhibition of Hepatitis C virus genotype 1b NS3/4A protease A156T mutant; set-up: species or system Hepatitis C virus subtype 1b; summary of the method: as §3
[26] = tested on: Hepatitis C virus; assay: Inhibition of Hepatitis C virus genotype 1b wild type NS3/4A protease; set-up: species or system Hepatitis C virus subtype 1b; summary of the method: as §3
[27] = tested on: Huh-7; assay: Cytotoxicity against human HuH7 cells; type: cell-based
Summary of the method: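 Huh7 cytotoxicity measured together with the replicon antiviral assay, by extraction and amplification of ribosomal RNA. Each concentration run in triplicate and reported as mean.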

[28] = tested on: Hepatitis C virus; assay: Antiviral activity against Hepatitis C virus infected in human HuH7 cells assessed as viral RNA replication; type: functional, organism-based, Hepacivirus hominis; conditions: Huh-7
Summary of the method: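 Subgenomic HCV replicon in Huh7 cells; inhibition of HCV RNA replication measured by extraction and amplification of HCV RNA. Each concentration run in triplicate and reported as mean; EC50 derived.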

[29] = biological target: T2, Neutrophil elastase (Homo sapiens, UniProt P08246); assay: as §1
T2 sequence (P08246 whole entry): T1 sequence (whole entry)

Plasminogen, sequence (P00747 97-580 limits assumed): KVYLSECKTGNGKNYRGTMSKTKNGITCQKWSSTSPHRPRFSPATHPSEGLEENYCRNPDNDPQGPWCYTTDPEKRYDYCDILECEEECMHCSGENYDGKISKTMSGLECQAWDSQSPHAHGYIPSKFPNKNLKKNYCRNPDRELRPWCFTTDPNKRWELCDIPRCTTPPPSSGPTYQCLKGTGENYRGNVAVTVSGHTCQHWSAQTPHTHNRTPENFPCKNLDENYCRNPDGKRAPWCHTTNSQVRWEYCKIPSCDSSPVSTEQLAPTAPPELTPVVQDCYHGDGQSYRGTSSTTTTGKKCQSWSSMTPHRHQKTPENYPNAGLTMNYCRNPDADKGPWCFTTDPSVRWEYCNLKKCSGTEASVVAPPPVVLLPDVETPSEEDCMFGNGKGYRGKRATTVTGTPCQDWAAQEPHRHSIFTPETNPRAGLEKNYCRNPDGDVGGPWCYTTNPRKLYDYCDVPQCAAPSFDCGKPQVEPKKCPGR
Plasminogen, sequence (P00747 581-810 limits assumed): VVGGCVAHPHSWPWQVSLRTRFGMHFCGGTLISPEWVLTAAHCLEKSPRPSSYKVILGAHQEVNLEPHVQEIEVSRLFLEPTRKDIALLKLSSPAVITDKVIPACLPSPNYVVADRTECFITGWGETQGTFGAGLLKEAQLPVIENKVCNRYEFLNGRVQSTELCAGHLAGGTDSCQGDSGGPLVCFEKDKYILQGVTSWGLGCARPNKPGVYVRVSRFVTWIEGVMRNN

What does the source list for `CCC[C@H](NC(=O)[C@@H]1[C@H]2CCC[C@H]2CN1C(=O)[C@@H](NC(=O)[C@@H](NC(=O)c1cnccn1)C1CCCCC1)C(C)(C)C)C(=O)C(=O)NC1CC1`?
IC50 [1]: < 1000 nM; IC90 [1]: < 1000 nM; IC50 [2]: > 100000 nM; IC90 [2]: > 100000 nM; IC50 [3]: 8700 nM; IC90 [4]: > 100000 nM; Ratio [5]: 0.9; Ratio EC50 [6]: 1; Ratio [7]: 1.9; Ratio EC50 [8]: 3.3; EC50 [9]: 200 nM; EC90 [9]: 1500 nM; Ratio [10]: 66; Ratio EC50 [11]: 37; EC50 [12]: 2200 nM; EC90 [12]: 52000 nM; Ratio [13]: 6.5; Ratio EC50 [14]: 8.5; EC50 [15]: 510 nM; EC90 [15]: 5100 nM; Ratio [16]: 0.9; Ratio EC50 [17]: 1.3; EC50 [18]: 80 nM; EC90 [18]: 740 nM; Ratio [19]: 11; EC50 [20]: 580 nM; EC90 [20]: 690 nM; Ratio EC50 [21]: 13; EC50 [22]: 800 nM; EC90 [22]: 8300 nM; Ratio [23]: >130; Ratio EC50 [24]: 780; EC50 [25]: 46000 nM; EC90 [25]: > 100000 nM; EC50 [26]: 60 nM; EC90 [26]: 780 nM; CC50 [27]: > 10000 nM; EC50 [28]: 400 nM; EC90 [28]: 900 nM

`CC[C@@H]1C[C@]1(NC(=O)[C@@H]1C[C@@H]2CN1C(=O)[C@H](C(C)(C)C)NC(=O)OCC(C)(C)CCCCc1cccc3c1CN(C3)C(=O)O2)C(=O)NS(=O)(=O)C1CC1` was tested. Which IC50 [1] did it give?
The IC50 was > 100000 nM.

What about the IC90 [1] of the same compound?
Its IC90 is > 100000 nM.

And the IC50 [2]?
Its IC50 is 78000 nM.

What about the IC90 [2] of the same compound?
The IC90 was > 100000 nM.

What about the IC50 [3] of the same compound?
The IC50 was > 100000 nM.

What about the IC90 [3] of the same compound?
Its IC90 is > 100000 nM.

And the IC90 [4]?
Its IC90 is > 100000 nM.

And the IC50 [29]?
The IC50 was > 100000 nM.

And the Ratio [5]?
The Ratio was 840.

And the “Ratio EC50” value [6]?
Its value is 390.

And the Ratio [7]?
Its Ratio is 0.8.

And the “Ratio EC50” value [8]?
The value was 0.7.

What about the EC50 [9] of the same compound?
The EC50 was 4.6 nM.

What about the EC90 [9] of the same compound?
The EC90 was 10 nM.

And the Ratio [10]?
The Ratio was 1.3.

And the EC50 [12]?
The EC50 was < 1 nM.

And the EC90 [12]?
The EC90 was 17 nM.

What about the Ratio [13] of the same compound?
Its Ratio is 7.8.

And the “Ratio EC50” value [14]?
The value was 7.2.

And the EC50 [15]?
Its EC50 is 45 nM.

And the EC90 [15]?
The EC90 was 100 nM.

What about the Ratio [16] of the same compound?
The Ratio was >77.

And the EC50 [18]?
Its EC50 is > 1000 nM.

What about the EC90 [18] of the same compound?
Its EC90 is > 1000 nM.

What about the EC50 [20] of the same compound?
Its EC50 is 2400 nM.

And the EC90 [20]?
The EC90 was 11000 nM.

What about the EC50 [22] of the same compound?
Its EC50 is > 1000 nM.

What about the EC90 [22] of the same compound?
The EC90 was > 1000 nM.

What about the Ratio [23] of the same compound?
Its Ratio is >77.

And the “Ratio EC50” value [24]?
Its value is 150.

And the EC50 [25]?
The EC50 was 910 nM.

And the EC90 [25]?
The EC90 was > 1000 nM.

What about the EC50 [26] of the same compound?
The EC50 was 6.2 nM.

And the EC90 [26]?
The EC90 was 13 nM.
